Data: ChEMBL document CHEMBL1156160, “The introduction of P4 substituted 1-methylcyclohexyl groups into Boceprevir: a change in direction in the search for a second generation HCV NS3 protease inhibitor” (Bioorg Med Chem Lett, 2010)

Legend:
[1] = Selectivity for HCV NS3 protease over human neutrophil elastase
Procedure, shortened: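 Ratio of inhibitory activity against human neutrophil elastase to that against HCV protease (HNE/HCV), taken as selectivity. HCV activity was from a continuous protease assay using NS4A-tethered single-chain NS3 serine protease, giving Ki* as the equilibrium constant for reversible covalent binding of the electrophilic ketone to the active-site serine. Compounds were tested as P1-epimer diastereomer mixtures.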

[2] = AUC in monkey at 3 mg/kg, po; type: ADME, organism-based, Macaca mulatta; parameters: dose 3 mg/kg, route oral; conditions: rhesus monkey, plasma
[3] = Inhibition of HCV NS4A tagged recombinant single chain NS3 protease after 15 mins; parameters: species or system Hepacivirus hominis
Hepatitis C virus = assay: Antiviral activity against HCV in human hepatoma cells assessed as inhibition of RNA replication by replicon assay; type: functional, Hepacivirus hominis
[4] = Bioavailability in dog; type: ADME, organism-based, Canis lupus familiaris; conditions: in vivo

Ratio [1]: 2200
AUC [2]: 0.12 µM·h
Ki [3]: 14 nM
EC90 (Hepatitis C virus): 350 nM
bioavailability [4]: 34%
SMILES: CC(C)(C)NC(=O)N[C@H](C(=O)N1C[C@H]2[C@@H]([C@H]1C(=O)NC(CC1CCC1)C(=O)C(N)=O)C2(C)C)C(C)(C)C (stereo not given in full) [BOCEPREVIR]
